The results in this text go back to ChEMBL document CHEMBL2046313, “Discovery and evaluation of a non-Zn chelating, selective matrix metalloproteinase 13 (MMP-13) inhibitor for potential intra-articular treatment of osteoarthritis” (J Med Chem, 2012).

Data set [1] in a line: Metabolic stability in rat microsomes assessed as unmetabolized compound after 60 mins. Format: ADME, Microsome. To be noted: read-out: Stability.
Data set [2] deals with Rattus norvegicus. Nature of the data set: Toxicity in Sprague-Dawley rat assessed as joint irritation at 0.5 mg/kg, ia measured after 48 hrs. Format: organism-based. Also on record: dose 0.5 mg/kg. The following applies: in vivo, other.
The species named for data set [3] is Rattus norvegicus. Put plainly: Toxicity in Sprague-Dawley rat assessed as ability to use limbs at 0.5 mg/joint measured on day 56. It counts as organism-based. To be noted: in vivo, other.
A short description of data set [4]: Drug uptake in Sprague-Dawley rat synovial lavage at 0.5 mg/joint measured on day 56. It counts as ADME. The following applies: in vivo, other, BLD = below limit of detection.
For data set [5], the target named is Disintegrin and metalloproteinase domain-containing protein 17 (Homo sapiens, UniProt P78536). Nature of the data set: Inhibition of human recombinant TACE using MCA-Pro-Leu-Ala-Gln-Ala-Val-Dpa-Arg-Ser-Ser-Ser-Arg-NH2 as substrate preincubated for 10 mins measured by fluorescence analysis. An outline of the steps: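 Recombinant human TACE was assayed with its fluorogenic peptide substrate in 25 mM Tris-HCl pH 9, 1.25 μM Zn(OAc)₂, 0.005% Brij-35. Enzyme was 1–10 nM and substrate 4–10 μM. Enzyme was preincubated 10 min with varying inhibitor concentrations, and IC50 came from at least duplicate runs.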

Data set [6] is filed under the species Rattus norvegicus. Nature of the data set: Chondroprotective activity in Sprague-Dawley rat cartilage assessed as inhibition of MMP13-mediated C1,C2 release at 0.5 mg/joint, ia measured on day 7 by ELISA. It counts as functional. An outline of the steps:
(§1)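 Male Sprague-Dawley rats (175−200 g, three per group) received one IA injection of 50 μL PBS holding 10 mg/mL suspension (sonicated, vortexed) into right knee. They were killed at 1, 7, 14 or 21 days, and tibial cartilage was collected. Cartilage was then challenged with 10 μg/mL APMA-activated human MMP-13 for 24 h at 37 °C in Tris pH 7.5. The reaction was stopped with 10 mM EDTA, and released C1,2C was measured by ELISA. Vehicle cartilage incubated with or without MMP-13 defined 100% and 0%.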

Data set [7] has as its target Neutrophil collagenase (Homo sapiens, UniProt P22894). Put plainly: Inhibition of human recombinant MMP8 using MCA-Pro-Leu-Gly-Leu-Dpa-Ala-Arg-NH2.AcOH as substrate preincubated for 10 mins measured by fluorescence analysis. The gist of the method:
(§2)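 Catalytic domains of recombinant human MMPs were assayed with fluorogenic OmniMMP substrate in 50 mM Tris-HCl pH 7.5, 150 mM NaCl, 5 mM CaCl₂, 0.05% Brij-35. Enzyme was 1–10 nM and substrate 4–10 μM, optimized per assay. Enzyme was preincubated 10 min with varying inhibitor concentrations, and IC50 was calculated from runs done at least in duplicate.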

Data set [8] can be described thus: Drug uptake in Sprague-Dawley rat cartilage at 0.5 mg/joint measured on day 56. It counts as ADME, tissue-based, Cartilage tissue. To be noted: read-out: Drug uptake.
Data set [9] is filed under the species Rattus norvegicus. Nature of the data set: Chondroprotective activity in Sprague-Dawley rat cartilage assessed as inhibition of MMP13-mediated C1,C2 release at 0.5 mg/joint, ia measured on day 14 by ELISA. It counts as functional. An outline of the steps: as §1
For data set [10], the target named is T1, Matrilysin (Homo sapiens, UniProt P09237).
T1 sequence (P09237 whole entry): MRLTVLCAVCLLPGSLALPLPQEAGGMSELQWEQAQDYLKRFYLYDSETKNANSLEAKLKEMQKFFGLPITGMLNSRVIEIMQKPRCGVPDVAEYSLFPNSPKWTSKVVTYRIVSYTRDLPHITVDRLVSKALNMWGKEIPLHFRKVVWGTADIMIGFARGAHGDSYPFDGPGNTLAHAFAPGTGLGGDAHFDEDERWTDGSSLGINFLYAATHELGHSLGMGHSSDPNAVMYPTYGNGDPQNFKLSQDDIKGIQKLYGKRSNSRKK
Nature of the data set: Inhibition of human recombinant MMP7 using MCA-Pro-Leu-Gly-Leu-Dpa-Ala-Arg-NH2.AcOH as substrate preincubated for 10 mins measured by fluorescence analysis. The gist of the method: as §2

In data set [11] the target is Stromelysin-1 (Homo sapiens, UniProt P08254). Put plainly: Inhibition of human recombinant MMP3 using MCAArg-Pro-Lys-Pro-Val-Glu-Nva-Trp-Arg-Lys(DNP)-NH2 as substrate preincubated for 10 mins measured by fluorescence analysis. An outline of the steps: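 Catalytic domain of recombinant human MMP-3 was assayed with NFF-3 fluorogenic substrate in 50 mM MES pH 6.0, 10 mM CaCl₂, 0.05% Brij-35. Enzyme was 1–10 nM and substrate 4–10 μM. Enzyme was preincubated 10 min with varying inhibitor concentrations, and IC50 came from at least duplicate runs.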

Data set [12] has as its system Rattus norvegicus. Nature of the data set: Toxicity in Sprague-Dawley rat assessed as joint irritation at 0.5 mg/kg, ia measured after 3 weeks. Format: organism-based. To be noted: in vivo, other, 504 h. Also on record: dose 0.5 mg/kg.
In data set [13] the test system is Cartilage tissue. Nature of the data set: Inhibition of collagen degradation in bovine articular cartilage assessed as inhibition of interlukein-1alpha/oncostatin M-induced C1,C2 release measured after 11 days by ELISA. Format: functional, tissue-based. To be noted: Bos taurus. The gist of the method: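 Freshly isolated bovine articular cartilage pieces (~3 mm²) were stimulated with 5 ng/mL IL-1α plus 50 ng/mL OSM, with or without compound, for 11 days. Medium was refreshed twice weekly. Collagen degradation products in the conditioned medium were quantified by C1,2C ELISA.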

The test system of data set [14] is Plasma. Put plainly: Drug uptake in Sprague-Dawley rat plasma at 100 mg/kg, po measured after 8 weeks. Also on record: dose 100 mg/kg, route oral. The following applies: in vivo, 1344 h, BLD = below limit of detection. Format: ADME, organism-based.
Data set [15] is filed under the species Rattus norvegicus. Nature of the data set: Chondroprotective activity in Sprague-Dawley rat cartilage assessed as inhibition of MMP13-mediated C1,C2 release at 0.5 mg/joint, ia measured after 24 hrs by ELISA. Format: functional. An outline of the steps: as §1
Data set [16] concerns Rattus norvegicus. Nature of the data set: Toxicity in Sprague-Dawley rat assessed as adverse effects at 0.5 mg/kg, ia measured after 48 hrs. It counts as organism-based. Also on record: dose 0.5 mg/kg. To be noted: in vivo, other.

SMILES strings stand for the structures. Where only a bound is given, the exact number is not on record here.

Disintegrin and metalloproteinase domain-containing protein 17, sequence (P78536 whole entry, the tested form may be a part): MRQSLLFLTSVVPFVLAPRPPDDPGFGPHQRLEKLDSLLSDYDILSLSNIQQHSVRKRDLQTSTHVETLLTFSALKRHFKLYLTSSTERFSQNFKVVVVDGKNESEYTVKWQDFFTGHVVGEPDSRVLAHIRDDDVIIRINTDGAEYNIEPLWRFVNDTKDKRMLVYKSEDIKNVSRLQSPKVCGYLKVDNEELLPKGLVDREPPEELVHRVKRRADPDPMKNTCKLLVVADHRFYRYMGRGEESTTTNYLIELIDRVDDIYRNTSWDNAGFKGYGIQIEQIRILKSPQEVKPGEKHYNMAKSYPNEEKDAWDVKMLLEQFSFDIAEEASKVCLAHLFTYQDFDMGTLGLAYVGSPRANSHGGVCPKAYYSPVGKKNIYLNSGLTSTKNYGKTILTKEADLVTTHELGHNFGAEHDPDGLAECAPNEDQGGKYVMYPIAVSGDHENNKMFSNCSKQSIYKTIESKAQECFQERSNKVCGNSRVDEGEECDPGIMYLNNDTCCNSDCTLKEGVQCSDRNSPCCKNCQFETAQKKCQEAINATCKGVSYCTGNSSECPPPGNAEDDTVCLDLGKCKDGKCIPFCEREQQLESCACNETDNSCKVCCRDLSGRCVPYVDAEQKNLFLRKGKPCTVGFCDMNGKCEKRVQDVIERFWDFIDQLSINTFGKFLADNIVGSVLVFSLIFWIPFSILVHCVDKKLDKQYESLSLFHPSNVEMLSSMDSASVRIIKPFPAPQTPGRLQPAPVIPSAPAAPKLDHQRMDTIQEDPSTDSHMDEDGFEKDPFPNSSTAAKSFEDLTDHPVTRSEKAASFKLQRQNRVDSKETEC
Neutrophil collagenase, sequence (P22894 whole entry, the tested form may be a part): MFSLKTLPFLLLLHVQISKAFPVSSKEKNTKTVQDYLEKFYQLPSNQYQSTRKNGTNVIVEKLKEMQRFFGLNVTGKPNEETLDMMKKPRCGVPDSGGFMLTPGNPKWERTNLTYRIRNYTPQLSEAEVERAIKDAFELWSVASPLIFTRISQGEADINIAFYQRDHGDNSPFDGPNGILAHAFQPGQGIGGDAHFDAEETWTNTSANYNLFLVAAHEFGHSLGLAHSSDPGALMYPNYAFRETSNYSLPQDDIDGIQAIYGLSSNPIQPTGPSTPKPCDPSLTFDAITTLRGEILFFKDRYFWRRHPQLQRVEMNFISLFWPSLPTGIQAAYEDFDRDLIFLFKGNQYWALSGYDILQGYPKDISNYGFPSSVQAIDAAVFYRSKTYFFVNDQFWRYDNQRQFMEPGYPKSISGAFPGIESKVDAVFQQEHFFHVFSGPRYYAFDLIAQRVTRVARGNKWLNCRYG
Stromelysin-1, sequence (P08254 whole entry, the tested form may be a part): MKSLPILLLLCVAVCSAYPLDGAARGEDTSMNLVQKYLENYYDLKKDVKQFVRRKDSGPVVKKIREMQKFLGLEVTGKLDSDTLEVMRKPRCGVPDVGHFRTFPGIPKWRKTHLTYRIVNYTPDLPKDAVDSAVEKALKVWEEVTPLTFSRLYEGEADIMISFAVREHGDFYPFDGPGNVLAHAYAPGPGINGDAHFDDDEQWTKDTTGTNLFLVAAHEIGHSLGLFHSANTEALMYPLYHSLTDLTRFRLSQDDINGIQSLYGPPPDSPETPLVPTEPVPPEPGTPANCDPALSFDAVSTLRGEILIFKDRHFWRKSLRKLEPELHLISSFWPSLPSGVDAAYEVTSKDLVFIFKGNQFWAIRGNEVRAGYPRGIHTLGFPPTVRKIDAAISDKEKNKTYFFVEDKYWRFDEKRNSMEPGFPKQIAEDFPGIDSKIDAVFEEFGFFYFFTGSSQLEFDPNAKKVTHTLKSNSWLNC

For `Cc1c(C(=O)O)ccc2c1CC[C@@H]2NC(=O)c1cc(C(=O)NCc2ccc3c(c2)NC(=O)CO3)nc2ccnn12`, the remaining at 1 h in data set [1] was 95%. For the same molecule, the Activity result in [2], in [3], in data set [12] and in [16] was “Non-toxic” in each case. Moreover, the Drug uptake entry in [4] is given as “BLD”. Further, the IC50 is > 20 µM in data set [5]; 3.2 µM in [7]; > 20 µM in [10]; 8.2 µM in data set [11]; 0.02 µM in [13] (264 h). Moreover, the “inhibition (INH)” value in data set [6], in [9] and in [15] was 100% throughout. The concentration at 56 days in data set [8] is ≥ 2000 nM. The inhibition result in data set [13] is “Dose-dependent effect”. The Cp entry in [14] is recorded as “BLD”.

Broadly, the IC50 is the midpoint of a concentration-inhibition curve.
